Most compounds without a hit are left out; they make up all but 2.3% or so of the library.
EWS-Fli inh: inhibitors of EWS/Fli oncoprotein transcriptional activity | A673 NR0B1-luciferase reporter, viability-normalised | hit rate 0.67% among 350,000 | inhibition, % at 12.6 µM;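 active = mean inhibition of at least 50% after viability correction, with every replicate also passing that limit; inconclusive = mean reaches 50% but only one of two replicates passes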;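 note: firefly luciferase signal divided by Alamar Blue viability fluorescence both relative to DMSO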
LGR2 inh: blocks bursicon-induced cAMP signaling via Drosophila LGR2; inhibition, % at 9.99 µM; HEK293 LGR2, CRE-luciferase, bursicon-stimulated, 4 h; AID 720647; hit rate 0.35% among 380,000;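 active = drop in luminescence signal, shown as inhibition above about 50% in the replicate tests, limit read from the data, passing the limit was not always enough; inconclusive = probably only some replicates passing the limit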;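 note: agonist challenge used bursicon conditioned medium at about half maximal strength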
FN deposition inh: fibronectin deposition inhibition; hit rate 0.086% among 350,000; AH1F fibroblasts, Alexa488-fibronectin deposition fluorescence, overnight; AID 743247; inhibition, % at 12.6 µM;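 active = mean inhibition across replicates of 30% or more, regardless of how many single replicates reach that level; inconclusive = mean under 30% yet at least half of replicates reach 30%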;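 note: positive control wells lacked labelled fibronectin entirely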
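Material – AH1F fibroblast monolayer, labelled fibronectin deposition · Reagent – labelled fibronectin 24 nM · Timing – 1 h adhesion, overnight exposure · Measured by – fluorescence at 485 nm excitation, 525 nm emission · Read-out – inhibition of fibronectin deposition signal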
TWEAK Fn14 block: inhibitors of TWEAK-Fn14 interaction signaling; inhibition, % at 10 µM; AID 1159606; hit rate 2% among 360,000; TWEAK-stimulated Fn14 reporter cells, luciferase luminescence, 8 h; in the data active = inhibition above about 50%
XiGFP reactiv: activators of X-chromosome reactivation in mouse fibroblasts. activation, % at 7.58 µM. XiGFP mouse fibroblasts, % GFP-positive cells imaging, 3 d; cells co-treated with 5-aza-dC sensitizer; scaled so ellipticine positive control = 100%. hit rate 0.055% among 360,000;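 active = mean normalized replicate activation at least 10% and every replicate at or above 10%; inconclusive = only one of the two criteria met; inactive = mean below 10% and not all replicates reach 10%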;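 note: 0% = median of on-plate neutral control wells and 100% = ellipticine 6 µM median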
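Schedule: 3 d treatment, 15 min room-temperature fixation; system: 68-5-11 XiGFP fibroblast line; buffer or medium: DMEM plus 5-aza-dC sensitizer; control set: ellipticine 6 µM positive control; compound: one concentration, pinned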
TROY NFkB inh: inhibitors of TROY-dependent NF-kB signaling; inhibition, % at 10 µM; Q293 LMP1-TROYcd NF-kB luciferase reporter, 4 h; hit rate 0.98% among 360,000;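 active = compounds whose plate-normalised and pattern-corrected inhibition of the luciferase reporter signal at the single screening dose is 50% or more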
* marks the source's active call; other numbers are inactive results; u = inconclusive; x = no result given.

SMILES	EWS-Fli inh	LGR2 inh	FN deposition inh	TWEAK Fn14 block	XiGFP reactiv	TROY NFkB inh
O=S(=O)(Nc1cccc2ncccc12)c1cccs1	x	x	x	106.5*	x	65.1*
CN(C)c1ccc(/C=C/c2cccc[n+]2[O-])cc1	-64.4	x	1.2	3.6	0.0	-12.3
CN(c1ccccc1)S(=O)(=O)c1ccc(NC(=O)c2ccc(-c3ccccc3)cc2)cc1	7.2	18.5	x	54.1*	x	35.5
CN1CCN(C(=O)C[C@@H]2CC[C@H]3[C@@H](COC[C@@H](O)CN3CC3CC3)O2)CC1	7.1	-14.1	-5.0	x	0.1	x
COc1ccc(CN(C)C[C@H]2Oc3ccc(NC(=O)Cc4cn(C)c5ccccc45)cc3C(=O)N([C@@H](C)CO)C[C@@H]2C)cc1	-6.7	-20.2	x	x	-0.7	x
C[C@H](CO)N1C[C@H](C)[C@@H](CN(C)Cc2ccncc2)OCCCC[C@H](C)Oc2ccc(NS(=O)(=O)c3cn(C)cn3)cc2C1=O	-1.7	-6.7	x	x	0.0	x
O=C(N[C@@H]1CC[C@@H](CCNS(=O)(=O)c2cccc(Cl)c2)O[C@H]1CO)c1ccncc1	-7.6	2.1	-7.3	x	0.1	x
CC(C)c1ccc(-c2nnn(CCC(=O)O)n2)cc1	x	x	x	87.2*	x	47.8
Oc1ccc(C[C@H]2CNC(=S)N2CC2CCCN2C[C@H](Cc2ccc(O)cc2)N2C[C@H](Cc3ccccc3)N(CC3CCCCC3)C2=S)cc1 (stereo partly specified)	11.3	15.1	x	62.3*	-0.1	-0.2
Fc1ccc(/C=N/NC(=S)Nc2ccc(Cl)cc2Cl)cc1	52.6*	-1.3	-14.4	-3.7	0.0	-16.0
O=C(NCC1CC1)[C@@H]1[C@@H](CO)[C@@H]2Cn3c(ccc(-c4ccccc4)c3=O)[C@@H]2N1CC1CC1	1.9	-7.0	x	x	0.2	x
S=C(NCc1ccccn1)Nc1ccc(Cl)cc1	x	x	x	72.4*	x	x
CCN1CCN(c2cc3c(cc2F)c(=O)c(C(=O)O)cn3C2CC2)CC1	-4.2	-14.6	-4.1	60.1*	0.0	-8.8
O=C(NNc1c(Cl)cccc1Cl)c1c(F)cccc1Cl	-4.4	11.8	-7.3	1.0	0.5	-10.2
COc1cccc(OCCSc2nnc3sc4ccccc4n23)c1	x	x	x	-14.6	x	-34.7
C[C@]12c3[nH]c4ccc(Cl)cc4c3CCN1C(=O)[C@@H](CC(=O)NCCCn1ccnc1)C[C@@H]2C(=O)N1CCCCC1	2.9	-8.5	6.9	13.7	0.0	-1.1
O=C(c1cc(-c2ccc(Cl)cc2)on1)N1CCOCC1	x	-13.8	x	51.4*	x	8.0
CS(=O)(=O)c1ccc(Sc2nc3ccccc3s2)c([N+](=O)[O-])c1	x	x	x	99.3*	x	37.7
CC(C)c1ccc(/C=C/C(=O)Nc2nncs2)cc1	18.0	64.0*	3.4	49.7	0.0	36.6
C/C=C(/C)C(=O)O[C@@H]1c2c(ccc3ccc(=O)oc23)O[C@@H]1C(C)(C)OC(=O)/C(C)=C\C	9.1	57.7*	0.0	-3.8	-0.1	-4.6
C[C@@H]1CN([C@H](C)CO)C(=O)c2c(c3ccccc3n2C)-c2ccccc2CO[C@H]1CN(C)Cc1ccc(Cl)c(Cl)c1	10.4	37.1	-8.8	x	0.6	x
Cc1ccc2nc(Cl)c3nnnn3c2c1	x	x	x	-15.7	x	83.9*
COC(=O)CSc1ncccc1-c1nc2ccccc2[nH]1	x	x	x	-11.2	x	-25.0
COc1ccc(/C=C/c2nc3ccccc3c(=O)o2)cc1	71.0*	90.3*	11.9	97.1*	-0.1	82.6*
C[C@@H]1CCCCO[C@H](CN(C)S(=O)(=O)c2ccccc2)[C@@H](C)CN([C@@H](C)CO)C(=O)c2cc(NS(C)(=O)=O)ccc2O1	-6.6	-1.1	x	x	0.1	x
SMILES	EWS-Fli inh	LGR2 inh	FN deposition inh	TWEAK Fn14 block	XiGFP reactiv	TROY NFkB inh
CC(C)(C)[S@@](=O)N1Cc2cc(C(=O)N[C@@H]3CCN(Cc4ccccc4)C3)nc(-c3cccc(-c4cncnc4)c3)c2[C@H]1CCO	x	x	7.2	x	-0.1	x
N#Cc1c(-c2ccccc2)nc(SCc2ccc(Cl)cc2)[nH]c1=O	-16.8	-6.6	-0.1	-14.1	0.0	51.3*
CCOc1ccc2c(c1)C(C)=CC(C)(C)N2S(=O)(=O)c1ccc(F)cc1	61.6*	7.4	-0.8	-8.6	0.4	18.7
Cc1ccccc1Nc1c(-c2ccccn2)nc2ccccn12	51.6*	49.8	-2.9	-36.6	0.0	29.0
CCCNC(=O)C[C@@H]1CC[C@H]2[C@@H](COc3ccc(NC(=O)Cc4ccccc4)cc3C(=O)N2C)O1	-10.5	1.3	-14.2	x	0.3	x
Nc1ccc2oc(-c3ccccc3Cl)nc2c1	37.8	-24.7	-5.9	51.1*	-0.1	-15.2
O=C1c2ccccc2C(=O)C12OC2c1ccc(Cl)cc1Cl (stereo unspecified)	25.8	12.0	5.1	72.0*	0.9	21.5
Cc1ccc([N+](=O)[O-])cc1N=Nc1c(-c2ccc([N+](=O)[O-])cc2)[nH]n(C(N)=S)c1=O	x	x	x	80.9*	x	64.5*
O=CNc1cc(-c2ccccc2Oc2ccccc2)cn2c(-c3ccc(F)cc3)cnc12	12.6	-12.5	-2.6	19.2	0.1	8.2
O=C(Nc1ccc(S(=O)(=O)N2CCCCC2)cc1)c1ccc(CN2CCOCC2)cc1	x	x	x	68.3*	x	52.7*
COc1ccc(-c2n[nH]c(C)c2-c2ccc(Cl)cc2)c(O)c1OC	x	x	3.9	55.3*	x	42.4
Cc1ccc(C)c(CSC2=NN3CCCC(=O)N=C3S2)c1	-5.1	-0.7	-9.1	-6.6	18.8*	-35.0
CC(OC(=O)CCCSc1nc2ccccc2s1)C(=O)NC(N)=O (stereo unspecified)	8.6	5.1	-0.3	21.9	0.3	10.9
COC(=O)C1=C(C(=O)OC)[C@@H]2N(Cc3ccccc3)c3ccccc3[C@@]23C[C@@H](C(=O)OC)N(C(=O)c2ccc(Br)cc2)C3=N1	x	x	x	54.1*	x	9.5
CC(C)(C)c1ccc(C(=O)Nc2nnc(Cc3c[nH]c4ccccc34)s2)cc1	7.2	9.2	0.8	40.2	-0.1	11.2
Cc1ccc(C(=O)Nc2ncc([N+](=O)[O-])s2)cc1	75.7*	x	5.8	99.9*	0.0	79.9*
O=C(CSc1nc2ccccc2c(=O)n1Cc1ccco1)c1ccccc1	x	x	-5.8	51.5*	x	14.6
O=C(C(Br)=Cc1ccccc1)c1ccccc1	58.0*	32.3	-0.4	92.9*	0.0	-2.1
O=c1nc(Nc2ccccc2)oc2ccccc12	-34.5	-77.9	1.0	-16.7	-0.1	-64.1
O=[N+]([O-])c1cccc(-c2nc(-c3cccs3)c(-c3cccs3)[nH]2)c1	x	x	14.5	57.9*	x	19.4
CCOc1ccc(N=C(C)C2=C(O)c3ccccc3C2=O)cc1	-36.1	x	-4.4	8.0	0.0	-8.7
C[C@H](CO)N1C[C@H](C)[C@H](CN(C)S(=O)(=O)c2ccc(C(F)(F)F)cc2)OCc2ccccc2-c2c(n(C)c3ccccc23)C1=O	-8.0	53.4*	-13.0	x	-0.9	x
Cc1ccccc1-c1ccc2c(c1)O[C@H](CN(C)Cc1ccncc1)[C@H](C)CN([C@H](C)CO)S2(=O)=O	18.4	2.8	x	x	-0.3	x
